# Calls of active or inactive are those of the source. The calls are words filed in the database; no cut-off is given here.
# Key:
# BT-474 = experiment: Antiproliferative activity against human BT-474 cells incubated for 72 hrs by MTT assay; type: functional, cell-based; conditions: BT-474, 72 h
# Method in brief: (§1)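 Cells seeded at 5 × 10^3/well and allowed to attach overnight, then washed with PBS. Compound diluted from 10 mM DMSO stock into medium (100 ng/mL HGF added for c-Met-expressing cells), in triplicate, 72 h at 37 °C. MTT added for 4 h, formazan dissolved in DMSO, absorbance read at 570 nm. Cell numbers taken from a standard curve; IC50 calculated.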
# SK-BR-3 [1] = experiment: Antiproliferative activity against human SK-BR-3 cells incubated for 72 hrs by MTT assay; type: functional, cell-based; conditions: SK-BR-3, 72 h; method in brief: as §1
# T47D [2] = experiment: Antiproliferative activity against human T47D cells incubated for 72 hrs by MTT assay; type: functional, cell-based; method in brief: as §1
# MDA-MB-468 [3] = experiment: Antiproliferative activity against human MDA-MB-468 cells incubated for 72 hrs by MTT assay; type: functional, cell-based; conditions: MDA-MB-468, 72 h; method in brief: as §1
# MDA-MB-231 [4] = experiment: Anti-invasive activity in human MDA-MB-231 cells after 24 hrs […]; type: functional, cell-based; conditions: MDA-MB-231, 24 h
# [5] = target: Serine/threonine-protein kinase mTOR (Homo sapiens) (UniProt P42345); experiment: Inhibition of mTOR in human MDA-MB-231 cells assessed as reduction in p-S6K level at 0.25 to 0.5 uM by Western blot analysis; type: cell-based; conditions: dose 0.25-0.5 µM
# Method in brief: (§2)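 Cells seeded at 5 × 10^5 per 100 mm dish and allowed to attach overnight. Treated with compound or DMSO for 72 h (HGF 100 ng/mL added for MDA-MB-231). Lysed in RIPA buffer with protease inhibitors. 30 μg protein run on SDS-PAGE, transferred to PVDF, blocked in 5% BSA/TBST. Primary antibodies overnight at 4 °C, HRP secondary antibodies, chemiluminescent detection.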
# mTORC2 (Homo sapiens) [6] = target: T1, mTORC2 (Homo sapiens) (UniProt P42345+Q6R327+Q9BVC4+Q9BPZ7); experiment: Inhibition of mTORC2 in human MCF7 cells assessed as reduction in Akt phosphorylation at Ser473 residue at 0.25 to 0.5 uM by Western blot analysis; type: cell-based; conditions: dose 0.25-0.5 µM; method in brief: as §2
# mTORC2 (Homo sapiens) [7] = target: T1, mTORC2 (Homo sapiens); experiment: Inhibition of mTORC2 in human MDA-MB-231 cells assessed as reduction in Akt phosphorylation at Ser473 residue at 0.25 to 0.5 uM by Western blot analysis; type: cell-based; conditions: dose 0.25-0.5 µM; method in brief: as §2
# MCF7 [8] = experiment: Induction of autophagy in human MCF7 cells assessed as increase in LC3 level at 0.4 to 0.8 uM by Western blotting analysis; type: functional, cell-based; conditions: dose 0.4-0.8 µM; method in brief: as §2
# MDA-MB-231 [9] = experiment: Induction of autophagy in human MDA-MB-231 cells assessed as increase in beclin-1 level at 0.4 to 0.8 uM by Western blotting analysis; type: functional, cell-based; conditions: dose 0.4-0.8 µM; method in brief: as §2
# MDA-MB-231 [10] = experiment: Induction of autophagy in human MDA-MB-231 cells assessed as autophagic vacuoles by microscopic analysis; type: functional, cell-based
# Method in brief: (§3)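 Cells of each line treated with compound and examined by light microscopy for autophagic vacuoles, compared with control cells.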
# SK-BR-3 [11] = experiment: Induction of autophagy in human SK-BR-3 cells assessed as autophagic vacuoles by microscopic analysis; type: functional, cell-based; method in brief: as §3
# T47D [12] = experiment: Induction of autophagy in human T47D cells assessed as autophagic vacuoles by microscopic analysis; type: functional, cell-based; method in brief: as §3
# MDA-MB-468 [13] = experiment: Induction of autophagy in human MDA-MB-468 cells assessed as autophagic vacuoles by microscopic analysis; type: functional, cell-based; method in brief: as §3
# MCF7 [14] = experiment: Inhibition of colony formation in human MCF7 cells assessed as reduction in colony diameter at 0.2 uM incubated for 8 days by inverted phase contrast microscopic analysis (reference value: 50 micrometer); type: functional; conditions: time 8 day
# Method in brief: (§4)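 Soft agar assay: 5 × 10^3 MCF-7 cells per well in a cell/agar matrix layered over a base agar layer. Overlaid with 10% serum medium containing 0.2 or 0.6 μM compound, or DMSO. Colonies photographed under inverted phase-contrast microscopy after 8 days. Matrix then solubilized, MTT added (4 h, 37 °C), detergent added, A570 read. Growth normalized to DMSO.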
# MCF7 [15] = experiment: Inhibition of colony formation in human MCF7 cells assessed as reduction in colony diameter at 0.6 uM incubated for 8 days by inverted phase contrast microscopic analysis (reference value: 50 micrometer); type: functional; conditions: time 8 day; method in brief: as §4
# MCF7 [16] = experiment: Inhibition of colony formation in human MCF7 cells at 0.6 uM incubated for 8 days by inverted phase contrast microscopic analysis; type: functional; conditions: MCF7, 192 h, time 8 day; method in brief: as §4
# MCF-10A = experiment: Cytotoxicity against human MCF-10A cells at 6 times of IC50 incubated for 24 hrs by MTT assay; type: toxicity, cell-based
# Method in brief: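 MCF-10A cells seeded at 3 × 10^4/well and allowed to attach overnight. Treated with compound in serum-free medium, in triplicate, for 24 h; vehicle wells got the maximum DMSO amount. Doxorubicin (10 μM) was the positive control. MTT for 4 h, formazan dissolved in DMSO, A570 blank-subtracted. Cell numbers from a standard curve; viability expressed versus DMSO wells.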
# [17] = Toxicity in athymic nude mouse xenografted with human MDA-MB-231/GFP cells at 10 mg/kg, ip measured after 34 days post inoculation; conditions: in vivo, 816 h
# [18] = target: Serine/threonine-protein kinase mTOR (Homo sapiens) (UniProt P42345); experiment: In vivo inhibition of mTOR in human MCF7 cells xenografted in athymic nude mouse assessed as downregulation of phosphorylated S6K level at 10 mg/kg, ip
# [19] = target: Serine/threonine-protein kinase mTOR (Homo sapiens) (UniProt P42345); experiment: In vivo inhibition of mTOR in human MCF7 cells xenografted in athymic nude mouse assessed as downregulation of phosphorylated 4E-BP1 level at 10 mg/kg, ip
# MCF7 [20] = experiment: Antitumor activity against human MCF7 cells xenografted in athymic nude mouse assessed as inhibition of tumor growth at 10 mg/kg, ip administered for 3 weeks; set-up: scale not given: the % may be the effect or the level left
# [21] = Toxicity in athymic nude mouse xenografted with human MCF7 cells assessed as reduction in body weight at 10 mg/kg, ip measured after 75 days post inoculation; conditions: in vivo, 1800 h
# [22] = target: Serine/threonine-protein kinase mTOR (Homo sapiens) (UniProt P42345); experiment: In vivo inhibition of mTOR in human MDA-MB-231/GFP cells xenografted in athymic nude mouse assessed as downregulation of phosphorylated S6K level at 10 mg/kg, ip
# [23] = target: Serine/threonine-protein kinase mTOR (Homo sapiens) (UniProt P42345); experiment: In vivo inhibition of mTOR in human MDA-MB-231/GFP cells xenografted in athymic nude mouse assessed as downregulation of phosphorylated 4E-BP1 level at 10 mg/kg, ip
# MCF7 [24] = experiment: Antitumor activity against human MCF7 cells xenografted in athymic nude mouse assessed as reduction in mean tumor volume at 10 mg/kg, ip measured after 75 days post inoculation (reference value: 1093 +/- 185 mm3); conditions: time 75 day
compound,measurement,setting,value
CC(=O)C1=C(O)C=C2Oc3c(C(=O)/C=C/c4ccc(OC(F)(F)F)cc4)c(O)c(C)c(O)c3[C@]2(C)C1=O,IC50,BT-474,390 nM
same,IC50,SK-BR-3 [1],400 nM
same,IC50,T47D [2],330 nM
same,IC50,MDA-MB-468 [3],350 nM
same,IC50,MDA-MB-231 [4],420 nM
same,inhibition,[5],Active
same,inhibition,mTORC2 (Homo sapiens) [6],Active
same,inhibition,mTORC2 (Homo sapiens) [7],Active
same,Activity,MCF7 [8],Active
same,Activity,MDA-MB-231 [9],Active
same,Activity,MDA-MB-231 [10],Active
same,Activity,SK-BR-3 [11],Active
same,Activity,T47D [12],Active
same,Activity,MDA-MB-468 [13],Active
same,Activity,MCF7 [14],370 um
same,Activity,MCF7 [15],122 um
same,inhibition at 0.6 µM,MCF7 [16],75.3%
same,Activity,MCF-10A,Non-Toxic
same,Activity,[17],Non-Toxic
same,inhibition,[18],Active
same,inhibition,[19],Active
same,Activity,MCF7 [20],64.8%
same,Activity,[21],Non-Toxic
same,inhibition,[22],Active
same,inhibition,[23],Active
same,Activity,MCF7 [24],385 mm3

# Reference: ChEMBL document CHEMBL5252537, “Usnic Acid Benzylidene Analogues as Potent Mechanistic Target of Rapamycin Inhibitors for the Control of Breast Malignancies” (J Nat Prod, 2017)
